From PMC7615481 (The Journal of biological chemistry, 2023)
Entries after “also recorded” stand apart in the source; their conditions may differ. Positions of bridges follow the written chain, without caps; N, C: chain ends. Residues, ends and D or L forms follow the SMILES beside them.

What was measured:
[1] = tested on: mhICD chimeric GC-C receptor; type: binding; settings: words; Fig. 2H lower panel
[2] = tested on: mouse GC-C variant 2; experiment: Radiolabeled ST binding to monolayers, mouse GC-C variant 2; settings: monolayer HEK293E, Fig. 1E, three experiments
[3] = tested on: WT or GCD chimeric GC-C; type: binding; settings: monolayers of HEK293E; Fig. 3E
[4] = molecular target: T1, mouse GC-C (Mus musculus, UniProt Q3UWA6); type: cell-based
T1 sequence (Q3UWA6 20-1072): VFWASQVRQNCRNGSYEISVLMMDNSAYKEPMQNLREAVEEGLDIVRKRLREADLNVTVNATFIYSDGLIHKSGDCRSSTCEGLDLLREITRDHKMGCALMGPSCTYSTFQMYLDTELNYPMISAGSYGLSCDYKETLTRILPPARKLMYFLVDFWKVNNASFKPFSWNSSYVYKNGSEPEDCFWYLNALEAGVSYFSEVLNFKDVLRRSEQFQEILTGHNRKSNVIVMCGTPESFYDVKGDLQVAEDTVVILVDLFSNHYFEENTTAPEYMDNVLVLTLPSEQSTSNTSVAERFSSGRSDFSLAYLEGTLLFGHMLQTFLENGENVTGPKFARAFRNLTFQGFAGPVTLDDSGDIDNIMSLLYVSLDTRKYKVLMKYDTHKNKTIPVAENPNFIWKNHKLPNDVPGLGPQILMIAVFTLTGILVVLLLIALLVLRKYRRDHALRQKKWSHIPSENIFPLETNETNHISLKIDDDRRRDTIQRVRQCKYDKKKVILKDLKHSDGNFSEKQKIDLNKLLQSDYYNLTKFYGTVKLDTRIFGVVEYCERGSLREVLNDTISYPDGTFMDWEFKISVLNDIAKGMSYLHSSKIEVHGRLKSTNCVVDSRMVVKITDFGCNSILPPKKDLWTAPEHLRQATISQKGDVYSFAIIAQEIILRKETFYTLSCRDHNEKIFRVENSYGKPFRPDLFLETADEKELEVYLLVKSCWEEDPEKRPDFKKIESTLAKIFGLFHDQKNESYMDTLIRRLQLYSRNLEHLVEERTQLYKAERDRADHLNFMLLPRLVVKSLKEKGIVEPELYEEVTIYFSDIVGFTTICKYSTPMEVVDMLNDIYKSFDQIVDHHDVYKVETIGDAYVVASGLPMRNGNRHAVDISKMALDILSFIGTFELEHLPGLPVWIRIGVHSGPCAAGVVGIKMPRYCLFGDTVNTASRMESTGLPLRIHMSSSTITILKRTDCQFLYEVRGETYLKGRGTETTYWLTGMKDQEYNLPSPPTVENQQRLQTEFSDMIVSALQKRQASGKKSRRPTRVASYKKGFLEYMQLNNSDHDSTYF

[5] = tested on: mouse GC-C variant 1; experiment: Ligand-stimulated cGMP production in HEK293E cells, mouse GC-C variant 1; type: cell-based; settings: 10^−6 M ST, RIA, Fig. 1D
How it was run: (§1)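 HEK293E cells expressing the mouse GC-C variant were preincubated for 30 min at 37 °C in a humidified CO₂ incubator in DMEM-HG with serum, antibiotics and 500 μM IBMX. They were then exposed to medium alone or 10⁻⁶ M ST for 30 min. Monolayers were lysed in 0.1 N HCl, and cGMP was measured by RIA and normalized to cell-surface receptor amount. Representative of three independent experiments.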

[6] = tested on: mouse GC-C variant 2; experiment: Ligand-stimulated cGMP production in HEK293E cells, mouse GC-C variant 2; type: cell-based; settings: 10^−6 M ST, RIA, Fig. 1D
How it was run: as §1

[7] = tested on: hmCYC chimeric GC-C; type: cell-based
[8] = molecular target: T2, human GC-C (Homo sapiens, UniProt P25092); settings: ref [21]; cited from earlier work
T2 sequence (P25092 24-1073): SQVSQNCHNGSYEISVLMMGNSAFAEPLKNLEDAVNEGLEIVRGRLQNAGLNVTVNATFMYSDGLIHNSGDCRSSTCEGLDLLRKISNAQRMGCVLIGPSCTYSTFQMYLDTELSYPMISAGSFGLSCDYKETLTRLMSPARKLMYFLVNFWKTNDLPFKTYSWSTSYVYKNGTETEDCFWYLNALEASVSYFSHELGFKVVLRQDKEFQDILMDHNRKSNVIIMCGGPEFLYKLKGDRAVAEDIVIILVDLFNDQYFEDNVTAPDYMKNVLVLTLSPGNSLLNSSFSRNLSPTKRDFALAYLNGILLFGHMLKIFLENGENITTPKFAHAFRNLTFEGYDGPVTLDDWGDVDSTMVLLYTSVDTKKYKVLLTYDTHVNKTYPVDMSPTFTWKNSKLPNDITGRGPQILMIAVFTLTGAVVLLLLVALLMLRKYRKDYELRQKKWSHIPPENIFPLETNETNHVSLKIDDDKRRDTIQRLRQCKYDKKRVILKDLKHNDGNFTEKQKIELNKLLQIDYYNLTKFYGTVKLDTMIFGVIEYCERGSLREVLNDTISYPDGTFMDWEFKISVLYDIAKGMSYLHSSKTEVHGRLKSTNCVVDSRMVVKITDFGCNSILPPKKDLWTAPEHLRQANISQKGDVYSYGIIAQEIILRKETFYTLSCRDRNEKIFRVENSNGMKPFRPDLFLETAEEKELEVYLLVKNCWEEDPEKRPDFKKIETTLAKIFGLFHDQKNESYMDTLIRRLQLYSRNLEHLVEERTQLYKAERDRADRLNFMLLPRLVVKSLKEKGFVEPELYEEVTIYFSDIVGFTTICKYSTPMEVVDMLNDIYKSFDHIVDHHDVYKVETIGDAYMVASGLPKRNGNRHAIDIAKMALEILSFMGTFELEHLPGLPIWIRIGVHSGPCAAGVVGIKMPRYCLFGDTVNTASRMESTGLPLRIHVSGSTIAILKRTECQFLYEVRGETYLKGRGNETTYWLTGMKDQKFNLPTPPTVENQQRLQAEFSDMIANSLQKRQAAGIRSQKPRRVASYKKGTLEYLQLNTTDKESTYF

[9] = tested on: mice; settings: mouse, in vivo; cited from earlier work
[10] = tested on: mice lacking GC-C; settings: ref [12]; cited from earlier work
[11] = molecular target: T2, human GC-C; experiment: In vitro GC assay, MnGTP as substrate, hGC-C; type: biochemical; settings: 1 mM MnATP, 1 mM MnGTP; Fig. 4B
[12] = molecular target: T1, mouse GC-C; experiment: In vitro GC assay, MnGTP as substrate, mGC-C; type: biochemical; settings: 1 mM MnATP, 1 mM MnGTP; Fig. 4B
[13] = tested on: hmCYC chimeric GC-C; experiment: In vitro GC assay, MnGTP as substrate, hmCYC; type: biochemical; settings: 1 mM MnATP, 1 mM MnGTP; Fig. 4B
[14] = molecular target: T1, mouse GC-C; experiment: In vitro GC assay, MgGTP as substrate, with or without Lubrol, mGC-C; type: biochemical; settings: 1 mM MgGTP, Fig. 4A
[15] = tested on: hmCYC chimeric GC-C; experiment: In vitro GC assay, MgGTP as substrate, Lubrol-stimulated, hmCYC; type: biochemical; settings: 1 mM MgATP, 1 mM MgGTP, 0.1% Lubrol-PX; Fig. 4A
[16] = tested on: mhCYC chimeric GC-C; experiment: In vitro GC assay, MgGTP as substrate, Lubrol-stimulated, mhCYC; type: biochemical; settings: 1 mM MgATP, 1 mM MgGTP, 0.1% Lubrol-PX; Fig. 4A
[17] = tested on: chimeric receptor harboring the mouse KHD; type: biochemical; settings: 0.1% Lubrol-PX, MgGTP
[18] = molecular target: T2, human GC-C; settings: Mn2+ as metal ion; ref [25]; cited from earlier work
[19] = tested on: hGC-C; settings: Mg2+ as metal ion cofactor, ref [25]; cited from earlier work
[20] = tested on: GC-CK516A; settings: Mg2+; ref [25]; cited from earlier work
[21] = tested on: GC-CK516A; settings: ref [25]; cited from earlier work
[22] = tested on: GC-C; settings: in vitro; ref [38]; cited from earlier work

Compound: CC(C)C[C@@H]1NC(=O)[C@H](CCC(=O)O)NC(=O)[C@@H]2CSSC[C@@H]3NC(=O)[C@H](C)NC(=O)[C@@H]4CCCN4C(=O)[C@H](CC(N)=O)NC(=O)[C@H](CSSC[C@H](NC(=O)[C@H](Cc4ccc(O)cc4)NC(=O)[C@H](CC(N)=O)NC(=O)[C@H](CO)NC(=O)[C@H](CO)NC(=O)[C@@H](N)CC(N)=O)C(=O)N2)NC(=O)[C@H](CSSC[C@@H](C(=O)N[C@@H](Cc2ccc(O)cc2)C(=O)O)NC(=O)CNC(=O)[C@H]([C@@H](C)O)NC3=O)NC1=O [ST] (H-NSSNYCCELCCNPACTGCY-OH; disulfide 6-11, 7-15, 10-18; N-terminus and C-terminus assumed)
- affinity to the ST peptide of the mhICD chimera [1]: reduced affinity to the ST peptide
- ligand binding ability of variant 2 [2]: marked reduction in the ligand binding ability
- binding to ST of GCD chimeric receptors [3]: determined by the ECD
- accumulation of cGMP at saturating ST, mGC-C [4]: much reduced in comparison with cells expressing hGC-C
- intracellular cGMP accumulation, mGC-C lower than hGC-C [4]: ~ 10 fold
- cGMP levels on ST treatment, variant 1 [5]: significant increase in cGMP levels
- cGMP levels on ST treatment, variant 2 [6]: remained unchanged
- cGMP accumulation, hmCYC versus hGC-C [7]: log order reduction in cGMP accumulation when compared to hGC-C
- affinity of plasma membrane- and endoplasmic reticulum–associated hGC-C for ST [8]: comparable affinities
- accumulation of fluid in the gut of mice on ST treatment [9]: leads to the accumulation of fluid in the gut
- ST-induced fluid accumulation in mice lacking GC-C [10]: resistant to ST-induced fluid accumulation

Compound: Nc1ncnc2c1ncn2[C@@H]1O[C@H](COP(=O)(O)OP(=O)(O)OP(=O)(O)O)[C@@H](O)[C@H]1O [ATP]
- ATP-mediated inhibition of GC activity with MnGTP, hGC-C [11]: remained
- ATP-mediated inhibition of GC activity with MnGTP, mGC-C [12]: remained; also recorded: displayed ATP-mediated inhibition of MnGTP-mediated activity
- ATP-mediated inhibition of MnGTP-mediated activity, hmCYC [13]: displayed ATP-mediated inhibition of MnGTP-mediated activity
- ATP-mediated inhibition of Lubrol-stimulated GC activity, mGC-C ([14]; 1 mM MgATP, 0.1% Lubrol-PX): lost and no allosteric inhibition of guanylyl cyclase activity and no inhibition of detergent-mediated activity by ATP
- ATP-mediated inhibition of Lubrol-stimulated GC activity, hmCYC [15]: retained
- ATP-mediated inhibition of Lubrol-stimulated GC activity, mhCYC [16]: lost
- ATP inhibition of detergent-mediated activity, chimeric receptor harboring the mouse KHD [17]: no inhibition of detergent-mediated activity by ATP
- ATP inhibition of GC activity with Mn2+ [18]: inhibits GC activity when Mn^2+ is the metal ion used in assays
- ATP inhibition of Lubrol-stimulated GC activity [19]: inhibits Lubrol-stimulated GC activity
- ATP inhibition of Lubrol-stimulated GC activity, GC-CK516A [20]: inhibition is lost
- ATP inhibition of GC activity with Mn2+, GC-CK516A [21]: inhibition is also seen
- ATP inhibition of MnGTP-mediated and detergent-mediated GC activity [22]: inhibit in vitro MnGTP-mediated and detergent-mediated GC activity

Compound: MgGTP
- GC activity of mGC-C in the presence of MgGTP ([14]; 4 mM free MgCl2, 37 °C 10 min, words): lower than that of hGC-C
